One series has as its system Human alphaherpesvirus 2. As to the kind of experiment: Antiviral activity against Human herpesvirus 2 strain G infected in human HEL cells assessed as inhibition of virus-induced cytopathic effect after 3 days by microscopic method. Type of series: functional, organism-based. The note with it: Human alphaherpesvirus 2, strain G, 72 h.
The nature of series [1]: Selectivity index, ratio of MCC for HEL cells to EC50 for acyclovir-resistant TK-defecient Herpes simplex virus 1 KOS infected in HEL cells. The note with it: human, read-out: Selectivity Index. Type of series: toxicity, cell-based. Put shortly: (§1)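 SI is MCC divided by EC50. […] MCC was measured in parallel on HEL cells seeded at 5 x 10^3 cells/well, as the lowest concentration causing microscopically visible alteration of cell morphology. The top concentration tested was 100 µM.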

Series [2] relates to Human alphaherpesvirus 1. As to the kind of experiment: Antiviral activity against acyclovir-resistant TK-defecient Herpes simplex virus 1 KOS infected in human HEL cells assessed as inhibition of virus-induced cytopathic effect after 3 days by microscopic method. Particulars: Human alphaherpesvirus 1, KOS, 72 h. The class given is functional, organism-based. On the technique in general: Damage to the host cells serves as the signal in cytopathic effect assays.

The test system of a further series is Human coronavirus 229E. The series can be described thus: Antiviral activity against Human coronavirus 229E infected in HEL cells assessed as reduction in virus-induced pathogenicity after 3 days by microscopic method. The class given is functional, organism-based. The note with it: 72 h.
Another series concerns Human adenovirus 2. As to the kind of experiment: Antiviral activity against Human adenovirus 2 infected in human HEL cells assessed as inhibition of virus-induced cytopathic effect after 3 days by microscopic method. Type of series: functional, organism-based. The note with it: Human mastadenovirus C, 72 h. Put shortly:
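HEL cells were infected with adenovirus 2 for 2 h. Residual virus was then removed and the cells were incubated with medium containing graded compound concentrations for 3 days at 37°C. Virus-induced cytopathogenicity was scored microscopically.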

Series [3] is described as follows: Selectivity index, ratio of MCC for HEL cells to EC50 for Herpes simplex virus 1 KOS infected in HEL cells. Type of series: toxicity, cell-based. The note with it: human, read-out: Selectivity Index. Put shortly:
as §1

Series [4] in a line: Selectivity index, ratio of MCC for HEL cells to EC50 for Human adenovirus 2 infected in HEL cells. The class given is toxicity, cell-based. The note with it: read-out: Selectivity Index. The gist of the method:
as §1

A short description of series [5]: Selectivity index, ratio of MCC for HEL cells to EC50 for Human coronavirus 229E infected in HEL cells. The class given is toxicity, cell-based. Particulars: read-out: Selectivity Index. Put shortly:
as §1

Series [6] in a line: Selectivity index, ratio of MCC for HEL cells to EC50 for Herpes simplex virus 2 strain G infected in HEL cells. Type of series: toxicity, cell-based. The note with it: human, read-out: Selectivity Index. The gist of the method: as §1
Series [7] is described as follows: Selectivity index, ratio of MCC for HEL cells to EC50 for Vaccinia virus infected in HEL cells. Particulars: human, read-out: Selectivity Index. Type of series: toxicity, cell-based. Put shortly:
as §1

Series [8] is described as follows: Cytotoxicity against HEL cells assessed as alteration in cell morphology after 3 days by microscopic method. Type of series: cell-based. Particulars: human. Put shortly:
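HEL cells were seeded at 5 x 10^3 cells/well and exposed to graded compound concentrations, up to 100 μM, in parallel with the antiviral assay. Cell morphology was examined by light microscopy. MCC is the minimum concentration causing a microscopically detectable alteration of normal cell morphology.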

For a further series, the system named is Vaccinia virus. As to the kind of experiment: Antiviral activity against Vaccinia virus infected in human HEL cells assessed as inhibition of virus-induced cytopathic effect after 3 days by microscopic method. The class given is functional, organism-based. Particulars: Orthopoxvirus vaccinia, 72 h.
Series [9] concerns Human alphaherpesvirus 1. As to the kind of experiment: Antiviral activity against Herpes simplex virus 1 KOS infected in human HEL cells assessed as inhibition of virus-induced cytopathic effect after 3 days by microscopic method. The class given is functional, organism-based. The note with it: Human alphaherpesvirus 1, KOS, 72 h.

As usually defined, the EC50 is the concentration at which the effect is half-maximal.

As for `CCOC(=O)C1(Cc2ccccc2)CN(c2ccccc2)Cc2nnn(Cc3ccc(Cl)c(Cl)c3)c21` (configuration not stated), the EC50 with Human alphaherpesvirus 2, in the series with Human alphaherpesvirus 1 [2], in the series with Human coronavirus 229E, with Human adenovirus 2, in the series with Vaccinia virus and with Human alphaherpesvirus 1 [9] was more than 100 µM each time. For the same compound, the selectivity ratio in series [1], in series [3], in [4], in series [5], in [6] and in series [7] was more than 8 each time. In addition, the MCC at 72 h in [8] was more than 100 µM.

Take `CCOC(=O)C1(Cc2ccccc2)CN(c2ccccc2)Cc2nnn(Cc3cccc(Cl)c3)c21` (configuration not stated): the EC50 in the series with Human alphaherpesvirus 2, in the series on Human alphaherpesvirus 1 [2], in the series on Human coronavirus 229E, in the series on Human adenovirus 2, in the series with Vaccinia virus and in the series on Human alphaherpesvirus 1 [9] was more than 100 µM throughout. Moreover, the selectivity ratio in series [1], in series [3], in series [4], in series [5], in [6] and in [7] was more than 8 throughout. Besides, the MCC at 72 h in series [8] is more than 100 µM.

Turning to `CCCCCCn1nnc2c1CCN(c1ccc(C(F)(F)F)cc1)C2`, the EC50 in the series on Human alphaherpesvirus 2, with Human alphaherpesvirus 1 [2], in the series with Human coronavirus 229E, with Human adenovirus 2, in the series with Vaccinia virus and with Human alphaherpesvirus 1 [9] was more than 100 µM throughout. Besides, the selectivity ratio in series [1], in [3], in series [4], in [5], in series [6] and in series [7] was more than 8 throughout. Also, the MCC at 72 h in series [8] was more than 100 µM.

For `CCOC(=O)C1(Cc2ccccc2)CN(c2ccccc2)Cc2nnn(Cc3cccc(F)c3)c21` (configuration not stated), the EC50 with Human alphaherpesvirus 2, with Human alphaherpesvirus 1 [2], in the series on Human coronavirus 229E, in the series on Human adenovirus 2, in the series on Vaccinia virus and in the series on Human alphaherpesvirus 1 [9] was more than 100 µM throughout. Moreover, the selectivity ratio in series [1], in series [3], in series [4], in series [5], in series [6] and in series [7] was more than 8 in each case. Moreover, the MCC at 72 h in [8] was not below 100 µM.

As to `CCOC(=O)C1(Cc2ccccc2)CN(c2ccccc2)Cc2nnn(Cc3ccc(OC)cc3)c21` (configuration not stated), the EC50 with Human alphaherpesvirus 2, in the series on Human alphaherpesvirus 1 [2], in the series on Human coronavirus 229E, with Human adenovirus 2, in the series on Vaccinia virus and with Human alphaherpesvirus 1 [9] was more than 100 µM in each case. For the same compound, the selectivity ratio in [1], in series [3], in series [4], in series [5], in series [6] and in series [7] was more than 8 in each case. The MCC at 72 h in series [8] is more than 100 µM.

For `CCOC(=O)C1(Cc2ccccc2)CN(c2ccccc2)Cc2nnn(Cc3ccccc3Cl)c21` (configuration not stated), the EC50 in the series on Human alphaherpesvirus 2, with Human alphaherpesvirus 1 [2], in the series with Human coronavirus 229E, with Human adenovirus 2, in the series with Vaccinia virus and in the series with Human alphaherpesvirus 1 [9] was more than 100 µM in each case. Moreover, the selectivity ratio in series [1], in [3], in series [4], in series [5], in [6] and in series [7] was more than 8 each time. Further, the MCC at 72 h in series [8] was more than 100 µM.

In the case of `CCOC(=O)C1(Cc2ccccc2)CN(c2ccccc2)Cc2nnn(Cc3ccc(Cl)cc3)c21` (configuration not stated), the EC50 in the series on Human alphaherpesvirus 2, in the series with Human alphaherpesvirus 1 [2], with Human coronavirus 229E, in the series on Human adenovirus 2, with Vaccinia virus and with Human alphaherpesvirus 1 [9] was more than 100 µM each time. Further, the selectivity ratio in series [1], in [3], in series [4], in series [5], in series [6] and in [7] was more than 8 throughout. For the same compound, the MCC at 72 h in series [8] was more than 100 µM.

On to `COc1ccccc1CCn1nnc2c1CCN(c1ccc(C(F)(F)F)cc1)C2`, for which the EC50 with Human alphaherpesvirus 2, in the series with Human alphaherpesvirus 1 [2], in the series on Human coronavirus 229E, in the series with Human adenovirus 2, in the series with Vaccinia virus and with Human alphaherpesvirus 1 [9] was more than 100 µM throughout. Also, the selectivity ratio in [1], in [3], in series [4], in [5], in series [6] and in [7] was more than 8 each time. In addition, in series [8], the MCC at 72 h was more than 100 µM.

Take `Fc1ccc(Cn2nnc3c2CCN(c2ccc(C(F)(F)F)cc2)C3)cc1`: the EC50 in the series with Human alphaherpesvirus 2, in the series with Human alphaherpesvirus 1 [2], with Human coronavirus 229E, in the series on Human adenovirus 2, in the series on Vaccinia virus and with Human alphaherpesvirus 1 [9] was more than 100 µM each time. The selectivity ratio in series [1], in series [3], in series [4], in series [5], in [6] and in series [7] was more than 8 in each case. Moreover, the MCC at 72 h in series [8] was found to be 100 µM.

Regarding `CCCCCCn1nnc2c1CCN(c1ccc(F)cc1)C2`, the EC50 with Human alphaherpesvirus 2, in the series on Human alphaherpesvirus 1 [2], with Human coronavirus 229E, in the series with Human adenovirus 2, with Vaccinia virus and in the series on Human alphaherpesvirus 1 [9] was more than 100 µM each time. Also, the selectivity ratio in series [1], in series [3], in series [4], in [5], in series [6] and in series [7] was more than 8 throughout. In addition, the MCC at 72 h in [8] was more than 100 µM.

As for `CCOC(=O)C1(Cc2ccccc2)CN(c2ccccc2)Cc2nnn(Cc3ccccc3)c21` (configuration not stated), the EC50 in the series with Human alphaherpesvirus 2, in the series on Human alphaherpesvirus 1 [2], with Human coronavirus 229E, in the series on Human adenovirus 2, in the series on Vaccinia virus and in the series on Human alphaherpesvirus 1 [9] was more than 100 µM throughout. The selectivity ratio in series [1], in series [3], in series [4], in series [5], in series [6] and in series [7] was more than 8 each time. For the same compound, the MCC at 72 h in series [8] was not below 20 µM.

On to `CCOC(=O)C1(Cc2ccccc2)CN(c2ccccc2)Cc2nnn(Cc3ccc(F)cc3)c21` (configuration not stated), for which the half-maximal effective concentration (EC50) in the series with Human alphaherpesvirus 2 is more than 100 µM; with Human alphaherpesvirus 1 [2], more than 100 µM; with Human coronavirus 229E, 8.95 µM; in the series on Human adenovirus 2 it was more than 100 µM; with Vaccinia virus, more than 100 µM; in the series on Human alphaherpesvirus 1 [9], more than 100 µM. The selectivity ratio in series [1], in [3], in [4], in series [5], in [6] and in series [7] was more than 8 throughout. In addition, the MCC at 72 h in series [8] is not below 100 µM.

Turning to `Fc1cccc(Cn2nnc3c2CCN(c2ccc(C(F)(F)F)cc2)C3)c1`, the EC50 in the series with Human alphaherpesvirus 2 is more than 100 µM; with Human alphaherpesvirus 1 [2], more than 100 µM; with Human coronavirus 229E it was 12 µM; in the series with Human adenovirus 2, more than 100 µM; in the series with Vaccinia virus, more than 100 µM; in the series with Human alphaherpesvirus 1 [9], more than 100 µM. In addition, the selectivity ratio in [1], in series [3], in series [4], in [5], in [6] and in series [7] was more than 8 throughout. Besides, the MCC at 72 h in series [8] came out at 100 µM.

As for `CCOC(=O)C1(Cc2ccccc2)CN(c2ccccc2)Cc2nnn(Cc3cc(OC)c(OC)c(OC)c3)c21` (configuration not stated), the half-maximal effective concentration (EC50) in the series on Human alphaherpesvirus 2, with Human alphaherpesvirus 1 [2], in the series with Human coronavirus 229E, in the series on Human adenovirus 2, in the series on Vaccinia virus and in the series on Human alphaherpesvirus 1 [9] was more than 100 µM throughout. Further, the selectivity ratio in series [1], in series [3], in [4], in series [5], in series [6] and in series [7] was more than 8 in each case. Further, the MCC at 72 h in series [8] is not below 100 µM.

For the origin of these results see ChEMBL document CHEMBL4265975, “Synthesis, biological evaluation and molecular modeling of a novel series of fused 1,2,3-triazoles as potential anti-coronavirus agents” (Bioorg Med Chem Lett, 2018).
